According to ChEMBL document CHEMBL1136217, “Mapping the kinase domain of Janus Kinase 3” (Bioorg Med Chem Lett, 2003):
The source made the active and inactive calls. The calls are words filed in the database; no cut-off is given here.

How the values were obtained:
CTLL [1] = test: Inhibitory activity against IL-2 induced proliferation in mouse CTLL cells; type: functional, cell-based
Procedure, shortened: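 Murine CTLL cells were seeded at 2 × 10^4 per well without IL-2 for 6 h. At time zero, recombinant human IL-2 (10 U/mL) and inhibitor in DMSO (0.5% final) were added. [3H]-thymidine (1 µCi/well) was added at 18 h, and cells were harvested at 24 h. Proliferation was read as incorporated radioactivity by scintillation counting.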

T-cell [2] = test: Inhibitory activity against IL-2 induced proliferation in human T-cells; type: functional, cell-based
[3] = target: T1, Tyrosine-protein kinase JAK3 (Homo sapiens, UniProt P52333); test: Inhibitory activity against Janus Kinase 3 protein tyrosine kinase.
T1 sequence (P52333 whole entry): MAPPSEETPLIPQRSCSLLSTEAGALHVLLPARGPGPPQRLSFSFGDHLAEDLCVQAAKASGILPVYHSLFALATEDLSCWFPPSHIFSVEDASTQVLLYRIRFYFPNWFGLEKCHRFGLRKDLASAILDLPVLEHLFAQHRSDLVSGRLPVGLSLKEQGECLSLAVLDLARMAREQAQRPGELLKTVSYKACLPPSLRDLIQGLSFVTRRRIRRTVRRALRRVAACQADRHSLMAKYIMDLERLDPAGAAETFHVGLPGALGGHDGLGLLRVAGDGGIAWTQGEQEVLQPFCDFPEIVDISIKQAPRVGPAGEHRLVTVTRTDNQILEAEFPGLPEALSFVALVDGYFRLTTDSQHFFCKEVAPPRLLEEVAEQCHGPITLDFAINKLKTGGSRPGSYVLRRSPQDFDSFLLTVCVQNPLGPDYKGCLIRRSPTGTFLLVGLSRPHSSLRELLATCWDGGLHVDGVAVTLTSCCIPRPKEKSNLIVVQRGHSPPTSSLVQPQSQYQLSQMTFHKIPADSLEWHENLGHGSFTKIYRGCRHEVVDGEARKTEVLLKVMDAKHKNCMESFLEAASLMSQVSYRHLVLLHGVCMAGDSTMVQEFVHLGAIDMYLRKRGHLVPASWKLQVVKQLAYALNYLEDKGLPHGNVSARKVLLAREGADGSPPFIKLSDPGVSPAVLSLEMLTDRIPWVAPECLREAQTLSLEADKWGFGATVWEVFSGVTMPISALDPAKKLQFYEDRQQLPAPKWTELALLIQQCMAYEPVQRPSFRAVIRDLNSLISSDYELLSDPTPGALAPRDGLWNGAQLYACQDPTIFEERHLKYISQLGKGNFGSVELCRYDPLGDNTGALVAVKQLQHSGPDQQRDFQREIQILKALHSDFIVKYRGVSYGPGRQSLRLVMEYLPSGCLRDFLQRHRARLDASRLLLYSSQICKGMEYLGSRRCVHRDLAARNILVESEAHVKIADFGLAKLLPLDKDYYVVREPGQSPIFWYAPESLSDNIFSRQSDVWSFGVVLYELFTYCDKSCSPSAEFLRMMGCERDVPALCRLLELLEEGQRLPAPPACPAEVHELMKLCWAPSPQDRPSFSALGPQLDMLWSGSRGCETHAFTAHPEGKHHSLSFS

[4] = Area under curve (AUC) following ip administration at 1 mg/kg; type: ADME, organism-based; parameters: dose 1 mg/kg, route intraperitoneal; settings: in vivo
[5] = Cp max following ip administration at 1 mg/kg; type: ADME, organism-based; parameters: dose 1 mg/kg, route intraperitoneal; settings: plasma, read-out: Cp max
[6] = T max following ip administration at 1 mg/kg; type: ADME, organism-based; parameters: dose 1 mg/kg, route intraperitoneal; settings: in vivo
CTLL [7] = test: Inhibitory activity against IL-2 induced proliferation of mouse CTLL cells; type: functional, cell-based
[8] = Terminal T1/2 following ip administration at 1 mg/kg; type: ADME, organism-based; parameters: dose 1 mg/kg, route intraperitoneal; settings: in vivo
T-cell [9] = test: Inhibitory activity against IL-2 induced proliferation of human T-cells; type: functional, cell-based
[10] = target: Tyrosine-protein kinase JAK3 (Mus musculus) (UniProt Q62137); settings: at 3 µM
Chain of Tyrosine-protein kinase JAK3 (Mus musculus) (Q62137 whole entry, looked up): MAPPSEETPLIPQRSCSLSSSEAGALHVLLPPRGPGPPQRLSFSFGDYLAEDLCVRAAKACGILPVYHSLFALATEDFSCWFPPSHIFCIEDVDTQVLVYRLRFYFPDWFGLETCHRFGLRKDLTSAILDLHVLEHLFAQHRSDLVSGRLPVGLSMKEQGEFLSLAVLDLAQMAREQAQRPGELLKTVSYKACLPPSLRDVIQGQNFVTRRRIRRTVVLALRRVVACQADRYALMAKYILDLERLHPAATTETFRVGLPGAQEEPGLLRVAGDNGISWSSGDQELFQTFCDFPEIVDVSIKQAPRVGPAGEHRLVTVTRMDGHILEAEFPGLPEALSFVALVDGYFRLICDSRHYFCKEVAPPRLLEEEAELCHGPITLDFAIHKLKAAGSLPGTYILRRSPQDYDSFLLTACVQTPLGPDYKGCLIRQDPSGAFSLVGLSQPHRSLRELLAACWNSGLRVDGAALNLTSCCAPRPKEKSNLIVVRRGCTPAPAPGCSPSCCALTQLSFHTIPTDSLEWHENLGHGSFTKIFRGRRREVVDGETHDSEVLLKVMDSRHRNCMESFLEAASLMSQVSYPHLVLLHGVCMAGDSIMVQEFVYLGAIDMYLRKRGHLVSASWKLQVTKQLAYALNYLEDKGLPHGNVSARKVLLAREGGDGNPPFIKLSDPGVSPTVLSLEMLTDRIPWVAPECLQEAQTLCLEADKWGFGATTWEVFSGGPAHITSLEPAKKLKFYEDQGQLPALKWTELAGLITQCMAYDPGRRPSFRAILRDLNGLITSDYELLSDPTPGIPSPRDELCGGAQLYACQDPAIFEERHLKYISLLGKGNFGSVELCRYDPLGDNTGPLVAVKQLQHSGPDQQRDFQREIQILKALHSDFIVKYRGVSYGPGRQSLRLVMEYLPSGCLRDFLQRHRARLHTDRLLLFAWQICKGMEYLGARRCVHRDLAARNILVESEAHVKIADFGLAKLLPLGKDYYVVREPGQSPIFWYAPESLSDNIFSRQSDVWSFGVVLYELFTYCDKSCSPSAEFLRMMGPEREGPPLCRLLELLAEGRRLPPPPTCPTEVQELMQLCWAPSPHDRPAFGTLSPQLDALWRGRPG

With `O=C1Nc2ncc(-c3cccnc3)cc2/C1=C/c1ccc[nH]1` the IC50 (CTLL [1]) was 2.3 µM and the IC50 (T-cell [2]) was 2 µM.
Molecule `O=C1Nc2ccc([N+](=O)[O-])cc2/C1=C/c1ccc[nH]1` has an IC50 [3] of 0.71 µM.
In the case of `O=C1Nc2ccc(C(=O)c3cccnc3)cc2/C1=C/c1ccc[nH]1`, the IC50 [3] is reported as 0.168 µM.
`CN(C)c1ccc(/C=C2\C(=O)Nc3ccc(C(=O)c4cccs4)cc32)cc1` showed an IC50 [3] of 0.2 µM.
In the case of `CC(=O)Nc1ccc(/C=C2\C(=O)Nc3ccc(C(=O)c4cccs4)cc32)cc1`, the IC50 [3] is reported as 0.7 µM.
`CS(=O)(=O)c1ccc(/C=C2\C(=O)Nc3ccc(C(=O)c4cccs4)cc32)cc1` showed an IC50 [3] of 7.1 µM.
In the case of `O=C1Nc2ccc(C(=O)c3cccs3)cc2/C1=C/C(=O)c1ccc[nH]1`, the IC50 [3] is reported as 0.26 µM.
`O=C1Nc2ccc(C(=O)c3cccs3)cc2/C1=C/c1ccc[nH]1` showed an IC50 [3] of 0.026 µM.
`O=C1Nc2cnc(-c3cccnc3)cc2/C1=C/c1ccc[nH]1` gave an AUC [4] of 4580 ng·h/mL, a Cmax [5] of 700 ng/mL and a Tmax [6] of 0.5 h. For the same molecule, the IC50 (CTLL [7]) was 0.45 µM, the half-life [8] was 3.3 h and the IC50 (T-cell [9]) was 0.03 µM.
In the case of `O=C1Nc2ccc(C(=O)O)cc2/C1=C/c1ccc[nH]1`, the IC50 [3] is reported as 0.213 µM.
In the case of `O=C1Nc2ccc(-c3cccnc3)cc2/C1=C/c1ccc[nH]1`, the AUC [4] is reported as 7690 ng·h/mL, the Cmax [5] is reported as 600 ng/mL and the Tmax [6] is reported as 0.5 h. The half-life [8] was 3 h.
`O=C1Nc2ccc(C(=O)c3cccs3)cc2/C1=C/c1ccccc1` showed an IC50 [3] of 2.3 µM.
For `O=C1Nc2ccc(C(=O)c3cccs3)cc2/C1=C/c1ccc(F)cc1`, the IC50 [3] was 4.9 µM.
With `O=C1Nc2ccc(NC(=O)c3ccccc3)cc2/C1=C/c1ccc[nH]1` the IC50 [3] was 0.87 µM.
For `O=C1Nc2ccc(C(O)c3cccs3)cc2/C1=C/c1ccc[nH]1` (centres undefined), the IC50 [3] was 0.19 µM.
`O=C1Nc2ccc(-c3cccnc3)nc2/C1=C/c1ccc[nH]1` gave an IC50 (CTLL [7]) of 0.92 µM, an IC50 [3] of 0.235 µM and an IC50 (T-cell [9]) of 0.7 µM. The inhibition [10] was “Active”.
In the case of `CN(C)C(=O)c1ccc2c(c1)/C(=C/c1ccc[nH]1)C(=O)N2`, the IC50 [3] is reported as 0.21 µM.
